OXTR ag = human OXTR agonism; P30559; CHO-OTR cells, Fluo-8 calcium fluorescence; normalized: DMSO 0%, oxytocin 100%; activation, % at 3 µM; 320,000 compounds, 0.32% hits;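 active means activation above the mean of all tested compounds plus 3 SD, cutoff set per screening run, cut at about 20% in these data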;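 further: peak over basal fluorescence ratio from a 100 s FLIPR kinetic read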
Target sequence (P30559 whole entry, looked up): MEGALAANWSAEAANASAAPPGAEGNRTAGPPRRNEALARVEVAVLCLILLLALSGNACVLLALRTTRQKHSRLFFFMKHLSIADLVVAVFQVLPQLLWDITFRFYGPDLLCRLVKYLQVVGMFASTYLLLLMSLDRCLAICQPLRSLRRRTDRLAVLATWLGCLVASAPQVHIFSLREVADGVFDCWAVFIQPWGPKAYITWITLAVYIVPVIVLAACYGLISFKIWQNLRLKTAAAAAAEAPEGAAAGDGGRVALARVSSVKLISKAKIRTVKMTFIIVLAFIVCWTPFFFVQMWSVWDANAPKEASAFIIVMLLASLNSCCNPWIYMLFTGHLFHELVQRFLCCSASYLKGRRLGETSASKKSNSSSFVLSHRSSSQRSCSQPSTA
TAAR1 antag = human TAAR1 antagonism; CHO RD-HGA16 TAAR1, Fluo-8 calcium fluorescence, antagonist; inhibition, % at 3 µM; 360,000 compounds, 1.5% hits;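 active means inhibition above a per-plate cutoff, the mean inhibition of test compounds on that plate plus 3 SD, cut at about 49% in these data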
Target sequence (Q96RJ0 whole entry, looked up): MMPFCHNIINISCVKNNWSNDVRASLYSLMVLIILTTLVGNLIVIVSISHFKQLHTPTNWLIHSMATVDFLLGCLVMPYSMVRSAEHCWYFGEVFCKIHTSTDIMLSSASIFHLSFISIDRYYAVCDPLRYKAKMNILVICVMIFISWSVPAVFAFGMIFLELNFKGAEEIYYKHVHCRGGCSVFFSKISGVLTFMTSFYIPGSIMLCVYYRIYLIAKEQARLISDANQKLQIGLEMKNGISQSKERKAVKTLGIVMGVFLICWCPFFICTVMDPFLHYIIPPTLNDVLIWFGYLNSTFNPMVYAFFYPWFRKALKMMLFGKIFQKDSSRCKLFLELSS
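Test system: RD-HGA16 CHO cells with stable hTAAR1 and Gα16 / Probe or stimulus: EC80 β-phenethylamine stimulus / Times: seeding 17-24 h prior, 75-min 37 °C, 30-min RT dye loading / Detection: Fluo-8 calcium-sensitive fluorescence / Read-out basis: % inhibition scaled between DMSO and EC80 PEA controls / Repeats: singlicate, one well per test compound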
TAAR1 ag = agonists of human TAAR1 | Q96RJ0 | CHO RD-HGA16 TAAR1, Fluo-8 calcium fluorescence; vehicle wells 0%, saturating PEA agonist 100% | activation, % at 3 µM | 360,000 compounds, 0.99% hits;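 active means activation above the mean activation of all test compounds in the run plus 3 SD, cut at about 38% in these data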
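test system = CHO RD-HGA16 cells carrying human TAAR1 plus Gα16 | schedule = 17-24 h seeding, 75 min 37 °C dye, 30 min RT | compound dosing = 3 µM single concentration | control set = DMSO and PEA EC100 | replicates = n 1 | signal = Fluo-8 fluorescence, 5 s baseline then 140 s kinetic read | measure = percent activation vs PEA EC100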
OXTR potentiate = human OXTR potentiation; P30559; CHO-OTR cells, Fluo-8 calcium fluorescence, potentiator mode; 0% = oxytocin EC15, 100% = EC100; activation, % at 3 µM; 320,000 compounds, 0.061% hits; AID 2445;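 active means activation above that plate's cutoff, the mean activation of tested compounds plus 3 SD, cut at about 6.6% in these data, passing the limit was not always enough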
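System: human OTR in CHO cells / Also added: sub-maximal oxytocin, roughly EC15 / Control set: EC15 oxytocin low, 75 nM oxytocin high / Schedule: 6 min compound pre-incubation at room temperature, 100 s kinetic read / Compound: single-point 3.0 µM / Replication: singlicate / Technique: Fluo-8 calcium dye fluorescence / Read-out basis: % activation of max/min ratio relative to oxytocin controls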
V1aR counter = V1a receptor agonism, counter-screen for OXTR agonists; CHO-V1R cells, Fluo-8 calcium fluorescence, agonist mode; 0% DMSO, 100% 3 nM vasopressin; activation, % at 3 µM; 320,000 compounds, 0.25% hits;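 active means activation above the mean activation of all tested compounds plus 3 SD, per screening run, cut at about 20% in these data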;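 further: signal is peak over basal fluorescence ratio across a 100 second FLIPR read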
TAAR1 ag confirm = confirmation of human TAAR1 agonists | 2,400 compounds, 82% hits | CHO RD-HGA16 TAAR1, Fluo-8 calcium fluorescence; scaled: DMSO 0%, maximal phenethylamine 100% | activation, % at 3 µM | shares compounds with TAAR1 ag | AID 651783;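 active means activation above a cutoff set at the run's mean compound activation plus 3 SD, cut at about 39% in these data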
Ga16 ag counter = counter-screen for TAAR1 agonists: nonselective agonists in parental cells; shares compounds with TAAR1 ag; CHO-Ga16 parental, Fluo-8 calcium fluorescence; normalized to maximal ATP response, DMSO zero; activation, % at 3 µM; 2,400 compounds, 50% hits; AID 651787;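 active means activation above the run cutoff, the mean activation over all tested wells plus 3 SD, cut at about 12% in these data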
TAAR1 desensitize = counter-screen for human TAAR1 agonists: agonists that desensitize TAAR1 | 2,400 compounds, 46% hits | shares compounds with TAAR1 ag | inhibition, % at 3 µM | CHO RD-HGA16 hTAAR1, Fluo-8 calcium, beta-PEA response inhibition;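 active means inhibition above the run cutoff, the mean inhibition of all test compounds plus 3 SD, cut at about 49% in these data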;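 further: beta-PEA stimulus applied at its EC80; loss of beta-PEA calcium signal after compound pretreatment read as receptor desensitization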
Ga16 antag count = nonselective Ga16 antagonist in TAAR1 agonist counter-screen; shares compounds with TAAR1 ag; CHO-Ga16 ATP-induced calcium, Fluo-8 fluorescence; inhibition, % at 3 µM; 2,400 compounds, 39% hits;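 active means inhibition above the plate's mean compound inhibition plus 3 SD, computed per plate, cut at about 22% in these data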
Hits are given with their value. The list is not random: actives were taken first. Their share in the collection is about 2.3%.

What do the screens show for `COc1ccc(CCNC(=O)C2CC=CCC2C(=O)O)cc1` (configuration not stated)?
OXTR ag: inactive; TAAR1 antag: inactive; TAAR1 ag: 49.9; OXTR potentiate: inactive; V1aR counter: inactive; TAAR1 ag confirm: 59.7; Ga16 ag counter: inactive; TAAR1 desensitize: inactive; Ga16 antag count: inactive

What do the screens show for `COc1cc(NC(=S)N2CCc3ccccc3C2)cc(OC)c1`?
OXTR ag: inactive; TAAR1 antag: inactive; TAAR1 ag: 49.4; OXTR potentiate: inactive; V1aR counter: inactive; TAAR1 ag confirm: 61.9; Ga16 ag counter: inactive; TAAR1 desensitize: inactive; Ga16 antag count: inactive

Results for CNc1ccccc1C(=O)OCC(=O)Nc1ccc2c(c1)OCO2 ?
OXTR ag: inactive; TAAR1 antag: inactive; TAAR1 ag: inactive; OXTR potentiate: inactive; V1aR counter: inactive

What do the screens show for `COC(=O)[C@@]1(Cc2ccc(F)cc2)[C@H]2c3cc(C(=O)N(C)C)n(CCc4ccccn4)c3C[C@H]2CN1C(=O)c1ccccc1`?
OXTR ag: inactive; TAAR1 antag: inactive; TAAR1 ag: inactive; OXTR potentiate: inactive; V1aR counter: inactive

Results for O=C(CSC1=NS(=O)(=O)c2cc(Cl)ccc2N1)NCCc1ccccc1 ?
OXTR ag: inactive; TAAR1 antag: 80; TAAR1 ag: 104; OXTR potentiate: inactive; V1aR counter: inactive; TAAR1 ag confirm: 93; Ga16 ag counter: inactive; TAAR1 desensitize: 86; Ga16 antag count: inactive

How did O=C(NCCc1cccs1)c1ccc(CS(=O)Cc2cccc(Cl)c2)o1 (configuration not stated) do in these assays?
TAAR1 antag: inactive; TAAR1 ag: 63; TAAR1 ag confirm: 57; Ga16 ag counter: inactive; TAAR1 desensitize: inactive; Ga16 antag count: inactive

Results for CC1Nc2ncnc(N3CCOCC3)c2N(Cc2ccccc2)C1=O (configuration not stated) ?
OXTR ag: inactive; TAAR1 antag: inactive; TAAR1 ag: inactive; OXTR potentiate: inactive; V1aR counter: inactive

How did Cc1cc(=O)[nH]c(SCC(=O)NCCc2ccccc2)n1 do in these assays?
OXTR ag: inactive; OXTR potentiate: inactive; V1aR counter: inactive; Ga16 ag counter: inactive; Ga16 antag count: inactive

What do the screens show for `Cc1ccccc1CC(=O)Nc1cccc(S(=O)(=O)N2CCCC2)c1`?
OXTR ag: inactive; TAAR1 antag: inactive; TAAR1 ag: inactive; OXTR potentiate: inactive; V1aR counter: inactive

Results for NC(Cc1ccc(F)cc1)c1csc(Nc2ccc(S(N)(=O)=O)cc2)n1 (configuration not stated) ?
TAAR1 antag: inactive; TAAR1 ag: 61; TAAR1 ag confirm: 76; Ga16 ag counter: inactive; TAAR1 desensitize: 53; Ga16 antag count: inactive

How did CCc1cc2c(COC(=O)c3cc(S(=O)(=O)N4CCOCC4)ccc3F)cc(=O)oc2cc1O do in these assays?
OXTR ag: inactive; TAAR1 antag: inactive; TAAR1 ag: inactive; OXTR potentiate: inactive; V1aR counter: inactive

Results for CN(C(=O)CSc1ncnc2sccc12)C1CCCCC1 ?
OXTR ag: inactive; TAAR1 antag: inactive; TAAR1 ag: inactive; OXTR potentiate: inactive; V1aR counter: inactive

How did COc1cccc(C(=O)N[C@@H](CC(C)C)C(=O)N2CCC[C@H]2C(=O)NCc2ccccc2)c1 do in these assays?
TAAR1 antag: inactive; TAAR1 ag: inactive

What do the screens show for `CCCCN(CCCC)CCCNC(=O)Cn1cc(C)c(=O)[nH]c1=O`?
TAAR1 antag: inactive; TAAR1 ag: inactive

What do the screens show for `COC(=O)[C@H](CCSC)NC(=O)NCCc1ccccc1F`?
OXTR ag: inactive; TAAR1 antag: inactive; TAAR1 ag: 47; OXTR potentiate: inactive; V1aR counter: inactive; TAAR1 ag confirm: 53; Ga16 ag counter: inactive; TAAR1 desensitize: inactive; Ga16 antag count: inactive

Results for CC(C)n1c(SCC(=O)Nc2ccccc2N2CCOCC2)nc2c1c(=O)n(C)c(=O)n2C ?
OXTR ag: inactive; TAAR1 antag: inactive; TAAR1 ag: inactive; OXTR potentiate: inactive; V1aR counter: inactive

Results for Cc1cc(C(C)(C)CC(C)(C)C)ccc1OCCOCC[N+](C)(C)Cc1ccccc1 ?
OXTR ag: 36.7; TAAR1 antag: 75.1; TAAR1 ag: 81.4; OXTR potentiate: inactive; V1aR counter: 21.3; TAAR1 ag confirm: 69.1; Ga16 ag counter: 66.2; TAAR1 desensitize: inactive; Ga16 antag count: 66.7

What do the screens show for `COCCNc1nc(NC(C)C)nc2ccsc12`?
TAAR1 antag: inactive; TAAR1 ag: inactive

What do the screens show for `CC(C)NS(=O)(=O)c1ccc(NC(=O)C(C)Oc2ccc(C(=O)c3ccccc3)cc2)cc1` (configuration not stated)?
OXTR ag: 54; TAAR1 antag: 105; TAAR1 ag: 123; OXTR potentiate: inactive; V1aR counter: 66; TAAR1 ag confirm: 122; Ga16 ag counter: 84; TAAR1 desensitize: 105; Ga16 antag count: 86

What do the screens show for `Cc1ccc(CN2CCC(c3cc(-c4ccc(Cl)cc4)n[nH]3)CC2)cc1`?
OXTR ag: inactive; TAAR1 antag: inactive; TAAR1 ag: 67; OXTR potentiate: inactive; V1aR counter: inactive; TAAR1 ag confirm: 85; Ga16 ag counter: 21; TAAR1 desensitize: 75; Ga16 antag count: 31

What do the screens show for `CN=C(C)/C(C(=O)OC)=C(/O)c1ccc(Cl)cc1Cl`?
OXTR ag: inactive; TAAR1 antag: inactive; TAAR1 ag: inactive; OXTR potentiate: inactive; V1aR counter: inactive

What do the screens show for `COC(=O)[C@H](Cc1c[nH]c2ccccc12)NC(=O)CCCc1c[nH]c2ccccc12`?
OXTR ag: inactive; TAAR1 antag: inactive; TAAR1 ag: inactive; OXTR potentiate: inactive; V1aR counter: inactive

Results for C/C(=C\C=C(C#N)C#N)c1cc(C#N)c(N)o1 ?
TAAR1 antag: inactive; TAAR1 ag: 99; TAAR1 ag confirm: inactive; Ga16 ag counter: 33; TAAR1 desensitize: inactive; Ga16 antag count: 25

Results for COc1ccc(S(=O)(=O)N2CCC(C(=O)Nc3ccccc3N3CCCCC3)CC2)cc1OC ?
OXTR ag: inactive; TAAR1 antag: inactive; TAAR1 ag: inactive; OXTR potentiate: inactive; V1aR counter: inactive

How did Cc1cc(C)nc(/N=C(\N)Nc2ccc(S(=O)(=O)Nc3nc(C)cc(C)n3)cc2)n1 do in these assays?
OXTR ag: inactive; OXTR potentiate: inactive; V1aR counter: inactive

Bioassay records: PubChem, The Scripps Research Institute Molecular Screening Center
